ChEMBL document CHEMBL4007409, “Design and Synthesis of Novel and Selective Phosphodiesterase 2 (PDE2a) Inhibitors for the Treatment of Memory Disorders” (J Med Chem, 2017)
In brackets after ≈: the same amount, converted by molar mass.

How the values were obtained:
[1] = Intrinsic clearance in rat liver microsomes at 1 uM measured up to 30 mins in presence of NADPH by HPLC analysis; type: ADME, microsome; conditions: read-out: CLH
In short: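 Compound at 1 µM final was incubated with human or rat liver microsomes (0.5 mg protein/mL) in Tris buffer at 37 °C, started with NADPH (2 mM). Samples were quenched in cold ACN with indomethacin internal standard at 0, 5, 15 and 30 min (RLM) or 0, 15, 30 and 60 min (HLM) and analysed by HPLC. CLint = first-order degradation rate constant / microsomal protein concentration.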

[2] = Solubility of the compound; type: physicochemical
[3] = Cmax in Sprague-Dawley rat plasma at 1 mg/kg, po administered as single dose by LC-MS/MS analysis; type: ADME, organism-based; set-up: dose 1 mg/kg, route oral
In short: (§1)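 Non-fasted male SD rats (200-250 g, n=3) received a single oral 1 mg/kg dose in NMP:PEG400:water (5:35:65). Femoral-vein blood was sampled pre-dose and at 0.25–24 h. Plasma was extracted with acetonitrile plus internal standard and analysed by LC-MS/MS over a 0.5–2000 ng/mL calibration range.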

[4] = system: Plasma; test: Drug uptake in Sprague-Dawley rat plasma at 1 mg/kg, po administered as single dose by LC-MS/MS analysis; type: ADME, organism-based; conditions: read-out: Cp, in vivo
In short: (§2)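 Male SD rats got a single 1 mg/kg oral dose in NMP:PEG400:water (5:35:65). Total brain, CSF and plasma levels were then measured.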

[5] = Oral bioavailability in Sprague-Dawley rat plasma at 1 mg/kg administered as single dose by LC-MS/MS analysis; type: ADME, organism-based; in short: as §1
[6] = system: Cerebrospinal fluid; test: Drug uptake in Sprague-Dawley rat cerebrospinal fluid at 1 mg/kg, po administered as single dose by LC-MS/MS analysis; type: ADME, organism-based; conditions: in vivo, read-out: Drug uptake; in short: as §2
[7] = Volume of distribution at steady state in Sprague-Dawley rat plasma at 1 mg/kg, iv administered as single dose by LC-MS/MS analysis; type: ADME, organism-based; conditions: read-out: Vdss
In short: (§3)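 Male SD rats (200-250 g), not fasted, n=3, given a single 1 mg/kg IV dose in NMP:PEG400:water (5:35:65) via jugular/femoral vein catheters. Blood was taken from pre-dose to 24 h (0.033–24 h). Plasma was protein-precipitated with acetonitrile containing internal standard and quantified by LC-MS/MS against 0.5–2000 ng/mL standards.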

[8] = AUC (infinity) in Sprague-Dawley rat plasma at 1 mg/kg, po administered as single dose by LC-MS/MS analysis; type: ADME, organism-based; set-up: dose 1 mg/kg, time infinity, route oral; in short: as §1
[9] = system: Brain; test: Drug uptake in Sprague-Dawley rat brain at 1 mg/kg, po administered as single dose by LC-MS/MS analysis; type: ADME, organism-based; conditions: in vivo, read-out: Drug uptake; in short: as §2
[10] = Clearance in Sprague-Dawley rat plasma at 1 mg/kg, iv administered as single dose by LC-MS/MS analysis; type: ADME, organism-based; in short: as §3
[11] = Elimination half life in Sprague-Dawley rat plasma at 1 mg/kg, iv administered as single dose by LC-MS/MS analysis; type: ADME, organism-based; conditions: read-out: beta t1/2 (converted); in short: as §3
[12] = AUC (0 to infinity) in Sprague-Dawley rat plasma at 1 mg/kg, iv administered as single dose by LC-MS/MS analysis; type: ADME, organism-based; set-up: dose 1 mg/kg, time infinity, route intravenous; in short: as §3
[13] = system: Rattus norvegicus; test: Clearance in Sprague-Dawley rat plasma at 1 mg/kg, iv administered as single dose by LC-MS/MS analysis relative to hepatic blood flow; type: ADME, organism-based; conditions: in vivo
[14] = Tmax in Sprague-Dawley rat plasma at 1 mg/kg, po administered as single dose by LC-MS/MS analysis; type: ADME, organism-based; in short: as §1

SMILES | microsomal CLint at 1 µM [1] [µL/min/mg] | solubility [2] [µg/mL] | other results
Cc1cc(C2CCCN(C(=O)c3ccc4ncccc4c3)C2)n2ncnc2n1 (centres undefined) | 6.3 | 47 (≈ 126 µM) | 
Cc1cc(C2CCCN(C(=O)c3ccc4c(c3)OCC4)C2)n2ncnc2n1 (centres undefined) | 21.7 | 36 (≈ 99.1 µM) | 
COc1ccc(C(=O)N2CCCC(c3cc(C)nc4ncnn34)C2)cc1C (centres undefined) | 30.2 | 36 (≈ 98.5 µM) | 
Cc1cc([C@H]2CN(C(=O)c3ccc(F)c(Br)c3)CC(F)(F)C2)n2ncnc2n1 | 17.3 |  | 
COc1cc(Cl)ccc1NC(=O)C1CCCN(c2cc(C)nc3ncnn23)C1 (centres undefined) | 78.9 | 45 (≈ 112 µM) | 
Cc1cc(C2CCCN(C(=O)c3ccc4c(c3)CCC4)C2)n2ncnc2n1 (centres undefined) | 83.9 | 47 (≈ 130 µM) | 
Cc1cc(N2CCCC(C(=O)Nc3ccc4c(c3)CCC4)C2)n2ncnc2n1 (centres undefined) | 67.9 | 49 (≈ 130 µM) | 
Cc1cc(C2CCCN(C(=O)c3ccc(F)c(C)c3)C2)n2ncnc2n1 (centres undefined) | 33.5 | 35 (≈ 99 µM) | 
O=C(Nc1ccc2c(c1)CCC2)C1CCCN(c2cc(C(F)(F)F)nc3ncnn23)C1 (centres undefined) | 94.1 | 29 (≈ 67.4 µM) | 
Cc1cc([C@@H]2CN(C(=O)c3cc(C)c(F)c(F)c3)CC(F)(F)C2)n2ncnc2n1 | 52.2 |  | 
Cc1cc(C2CCCN(C(=O)c3ccc4ccccc4c3)C2)n2ncnc2n1 (racemic) | 85.6 | 37 (≈ 99.6 µM) | 
O=C(Nc1ccc2c(c1)CCC2)C1CCCN(c2ccnc3ncnn23)C1 (centres undefined) | 76.2 | 47 (≈ 130 µM) | 
Cc1cc(N2CCCC(C(=O)Nc3ccc4ccccc4c3)C2)n2ncnc2n1 (centres undefined) | 53.4 | 13 (≈ 33.6 µM) | 
Cc1cc([C@@H]2CN(C(=O)c3ccc(F)c(Br)c3)CC(F)(F)C2)n2ncnc2n1 | 25.7 |  | Cmax [3]: 201 ng/mL; concentration [4]: 204 nM; bioavailability [5]: 87%; concentration [6]: 15 nM; Vd [7]: 0.98 L/kg; AUC(0-inf) [8]: 442 ng·h/mL; concentration [9]: 66 nM; clearance [10]: 32.8 mL/min/kg; half-life [11]: 60.6 min; AUC(0-inf) [12]: 508 ng·h/mL; CL [13]: 50%; Tmax [14]: 40.2 min
Cc1cc([C@H]2CCCN(C(=O)c3ccc4ccccc4c3)C2)n2ncnc2n1 | 124 | 37 (≈ 99.6 µM) | 
Cc1cc(C2CN(C(=O)c3ccc4ccccc4c3)CC(F)(F)C2)n2ncnc2n1 (racemic) | 78.8 |  | 
COc1ccc(C(=O)N2CC(c3cc(C)nc4ncnn34)CC(F)(F)C2)cc1C (racemic) | 67.7 |  | 
Cc1cc([C@@H]2CN(C(=O)c3ccc(F)c(C4CC4)c3)CC(F)(F)C2)n2ncnc2n1 | 162 |  | 
Cc1cc([C@@H]2CCCN(C(=O)c3ccc4ccccc4c3)C2)n2ncnc2n1 | 41.4 | 37 (≈ 99.6 µM) | 
